{
  "source": "ChEMBL document CHEMBL4017514",
  "about": "“Discovery of Novel Macrocyclic Hedgehog Pathway Inhibitors Acting by Suppressing the Gli-Mediated Transcription” (J Med Chem, 2017)",
  "key": {"Mus musculus [1]": {"organism": "Mus musculus", "experiment": "Inhibition of hedgehog signaling pathway in mouse Light2 cells in Shh conditioned medium by Gli-luciferase reporter gene assay", "format": "cell-based", "summary_of_the_method": "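Light II cells (NIH-3T3 stably transfected with Gli-responsive firefly luciferase and Renilla expression vector) stimulated with ShhN conditioned medium. This medium was collected from ShhN-transfected HEK293 cells kept in 0.1% FBS. Firefly luciferase normalized to Renilla. IC50 given as mean ± SD (nM) from three separate experiments.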"}, "[2]": {"target": "T1, Zinc finger protein GLI1 (Homo sapiens) (UniProt P08151)", "T1 sequence (whole entry)": "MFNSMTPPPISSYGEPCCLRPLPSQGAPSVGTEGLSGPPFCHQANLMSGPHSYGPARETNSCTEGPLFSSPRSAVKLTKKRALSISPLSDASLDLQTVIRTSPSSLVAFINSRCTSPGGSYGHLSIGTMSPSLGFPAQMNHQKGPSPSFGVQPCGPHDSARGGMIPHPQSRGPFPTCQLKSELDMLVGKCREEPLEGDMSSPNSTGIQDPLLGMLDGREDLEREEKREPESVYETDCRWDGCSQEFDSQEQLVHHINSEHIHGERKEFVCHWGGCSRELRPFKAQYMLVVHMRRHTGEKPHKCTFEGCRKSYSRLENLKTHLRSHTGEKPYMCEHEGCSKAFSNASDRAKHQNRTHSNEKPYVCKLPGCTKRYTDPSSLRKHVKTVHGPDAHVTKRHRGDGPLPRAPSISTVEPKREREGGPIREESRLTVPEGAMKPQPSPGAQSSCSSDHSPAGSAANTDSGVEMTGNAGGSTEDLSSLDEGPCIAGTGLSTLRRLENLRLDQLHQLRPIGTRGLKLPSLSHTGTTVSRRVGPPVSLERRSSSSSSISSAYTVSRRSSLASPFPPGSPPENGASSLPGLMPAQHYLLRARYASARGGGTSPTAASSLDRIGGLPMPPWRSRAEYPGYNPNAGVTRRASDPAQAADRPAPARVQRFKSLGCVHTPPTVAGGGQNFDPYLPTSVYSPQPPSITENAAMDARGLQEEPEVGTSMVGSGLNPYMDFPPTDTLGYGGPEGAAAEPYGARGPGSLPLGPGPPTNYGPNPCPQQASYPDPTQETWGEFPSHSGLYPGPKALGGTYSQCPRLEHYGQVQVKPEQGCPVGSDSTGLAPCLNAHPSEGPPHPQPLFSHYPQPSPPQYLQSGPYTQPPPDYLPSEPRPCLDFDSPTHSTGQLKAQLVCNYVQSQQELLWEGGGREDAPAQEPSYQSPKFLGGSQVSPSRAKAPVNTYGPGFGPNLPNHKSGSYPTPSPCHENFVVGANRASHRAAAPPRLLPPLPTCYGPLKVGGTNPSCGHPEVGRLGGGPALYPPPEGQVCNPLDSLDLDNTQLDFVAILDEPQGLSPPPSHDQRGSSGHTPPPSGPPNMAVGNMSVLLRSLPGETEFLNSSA", "experiment": "Inhibition of biotin-labeled Gli1binding sequence binding to Flag-tagged Gli1 (unknown origin) expressed in mouse NIH/3T3 cells at 1 uM by EMSA", "format": "cell-based", "summary_of_the_method": "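EMSA with biotin-labeled Gli-binding sequence from the twist1 promoter, probing Gli1 DNA binding. Unlabeled Gli-binding sequence served as competitor.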"}, "Mus musculus [3]": {"organism": "Mus musculus", "experiment": "Inhibition of hedgehog signaling pathway in mouse NIH/3T3 cells hoarboring Gli1 plasmid assessed as reduction in ectopic expression of Gli1 protein at 50 to 1000 nM by immunoblot analysis", "format": "cell-based"}, "Mus musculus [4]": {"organism": "Mus musculus", "experiment": "Inhibition of hedgehog signaling pathway in mouse Light2 cells harboring wild type Smo after 36 hrs by Gli luciferase activity", "format": "cell-based", "summary_of_the_method": "(§1)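 Light II cells (NIH-3T3 stably carrying Gli-responsive firefly luciferase and Renilla vector) transfected with wild-type, D473H or W535L Smo plasmid. Exposed to compound for 36 h, then dual luciferase assay with firefly/Renilla normalization. IC50 derived and given as mean ± SD.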"}, "Mus musculus [5]": {"organism": "Mus musculus", "experiment": "Inhibition of hedgehog signaling pathway in mouse Light2 cells harboring Smo W535L mutant after 36 hrs by Gli luciferase activity", "format": "cell-based", "summary_of_the_method": "as §1"}, "Medulloblastoma cell [6]": {"tested_on": "Medulloblastoma cell", "experiment": "Induction of apoptosis in mouse Ptch+/- p53-/- medulloblastoma cells implanted in athymic nude mouse at 25 to 50 mg/kg, ip bid for 15 consecutive days by TUNEL assay", "format": "functional, organism-based", "summary_of_the_method": "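Apoptosis in subcutaneous ptch+/−;p53−/− medulloblastoma allografts in nude mice (n = 5), dosed ip twice daily for 15 days. Tumor sections stained by TUNEL and apoptotic cells imaged at 60×.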"}, "Mus musculus [7]": {"organism": "Mus musculus", "experiment": "Inhibition of hedgehog signaling pathway in mouse NIH/3T3 cells hoarboring Gli2 plasmid assessed as reduction in ectopic expression of Gli2 protein at 50 to 1000 nM by immunoblot analysis", "format": "cell-based"}, "Medulloblastoma cell [8]": {"tested_on": "Medulloblastoma cell", "experiment": "Antiproliferative activity against mouse Ptch+/- p53-/- medulloblastoma cells assessed as reduction in cell proliferation after 72 hrs by MTS assay", "format": "functional, cell-based", "summary_of_the_method": "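Tumor cells obtained from ptch+/−;p53−/− medulloblastoma allografts by mechanical mincing and collagenase digestion. Cultured in Neurobasal A with B-27, EGF 20 ng/mL, bFGF 20 ng/mL, nonessential amino acids and N-acetylcysteine 60 μg/mL. Exposed to compounds for 72 h, then proliferation read by MTS assay. Data given as mean ± SD.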"}, "Mus musculus [9]": {"organism": "Mus musculus", "experiment": "Inhibition of hedgehog signaling pathway in mouse NIH/3T3 cells assessed as downregulation of Shh-induced ptch1 mRNA expression levels at 300 nM after 36 hrs by RT-qPCR analysis", "format": "cell-based", "summary_of_the_method": "(§2)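 NIH-3T3 or C3H10T1/2 cells treated as indicated for 36 h, then collected for RT-qPCR of Gli1 and ptch1 mRNA. Data given as mean ± SD.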"}, "Mus musculus [10]": {"organism": "Mus musculus", "experiment": "Inhibition of hedgehog signaling pathway in mouse Shh Light2 cells harboring Gli2 plasmid assessed as reduction in Gli2-mediated transcriptional activity by luciferase reporter gene assay", "format": "cell-based"}, "Mus musculus [11]": {"organism": "Mus musculus", "experiment": "Inhibition of hedgehog signaling pathway in mouse C3H10T1/2 cells assessed as downregulation of Shh-induced Gli1 mRNA expression levels at 300 nM after 36 hrs by RT-qPCR analysis", "format": "cell-based", "summary_of_the_method": "as §2"}, "Mus musculus [12]": {"organism": "Mus musculus", "experiment": "Inhibition of hedgehog signaling pathway in mouse Light2 cells in Shh conditioned medium at 1 uM by Gli-luciferase reporter gene assay relative to control", "format": "cell-based"}, "Mus musculus [13]": {"organism": "Mus musculus", "experiment": "Inhibition of hedgehog signaling pathway in mouse NIH/3T3 cells assessed as reduction in edogenous expression of Gli2 protein by immunoblot analysis", "format": "cell-based", "summary_of_the_method": "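NIH-3T3 cells cultured in 10% FBS were exposed to compound at various concentrations for 24 h. Endogenous Gli1 and Gli2 detected by Western blot.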"}, "Homo sapiens": {"organism": "Homo sapiens", "experiment": "Inhibition of PGE2-stimulated TCF/LEF activity in human LS174T cells at 1 uM measured after 6 hrs by dual luciferase reporter gene assay", "format": "cell-based", "summary_of_the_method": "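LS174T cells carrying TCF/LEF reporter, stimulated with PGE2 and treated for 6 h. Dual luciferase read-out, firefly normalized to Renilla. Data given as mean ± SD.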"}, "Mus musculus [14]": {"tested_on": "Mus musculus", "experiment": "Downregulation of Gli1 mRNA expression level in athymic nude mouse implanted with mouse Ptch+/- p53-/- medulloblastoma cells at 25 to 50 mg/kg, ip bid for 15 consecutive days measured after 4 hrs of last dosage by RT-qPCR analysis", "format": "functional, organism-based", "summary_of_the_method": "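Same allograft model (n = 5), dosed ip twice daily for 15 days in 0.5% methylcellulose/0.2% Tween-80 suspension. Tumors harvested 4 h after the last dose. Gli1 and ptch1 mRNA quantified by RT-qPCR. Data given as mean ± SD.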"}},
  "note": "Calls of active or inactive are those of the source. The rule behind the calls is not given here.",
  "data": [
    {"smiles": "COc1ccc(CN2C[C@@H]3CN(S(=O)(=O)c4ccc(Cl)cc4)CC[C@@H]3Oc3c(NC(=O)C4CC4)cccc3C2=O)cc1", "note": "(racemic)", "values": [
      {"measurement": "inhibition", "setting": "Mus musculus [1]", "result": "Dose-dependent effect"},
      {"measurement": "inhibition", "setting": "[2]", "result": "inactive"},
      {"measurement": "inhibition", "setting": "Mus musculus [3]", "result": "Active"},
      {"measurement": "inhibition", "setting": "Mus musculus [4]", "result": "Dose-dependent effect"},
      {"measurement": "inhibition", "setting": "Mus musculus [5]", "result": "Dose-dependent effect"},
      {"measurement": "Activity", "setting": "Medulloblastoma cell [6]", "result": "Active"},
      {"measurement": "inhibition", "setting": "Mus musculus [7]", "result": "Active"},
      {"measurement": "Activity", "setting": "Medulloblastoma cell [8]", "result": "Dose-dependent effect"},
      {"measurement": "inhibition", "setting": "Mus musculus [9]", "result": "Active"},
      {"measurement": "inhibition", "setting": "Mus musculus [10]", "result": "Dose-dependent effect"},
      {"measurement": "inhibition", "setting": "Mus musculus [11]", "result": "Active"},
      {"measurement": "inhibition", "setting": "Mus musculus [12]", "result": 97, "unit": "%"},
      {"measurement": "inhibition", "setting": "Mus musculus [13]", "result": "Dose-dependent effect"},
      {"measurement": "inhibition", "setting": "Homo sapiens", "result": "Active"},
      {"measurement": "Activity", "setting": "Mus musculus [14]", "result": "Active"}
    ]}
  ]
}
